Laboratory results from ChEMBL document CHEMBL1135893, “Synthesis and mode of action of hydrophobic derivatives of the glycopeptide antibiotic eremomycin and des-(N-methyl-D-leucyl)eremomycin against glycopeptide-sensitive and -resistant bacteria” (J Med Chem, 2002).
pIC50: −log10 of the molar value.

Key:
Nucleic Acid [1] = assay: Inhibition of the peptidoglycan synthesis in the absence of dipeptide bonding using UDP-MurNAc-tetrapeptide; format: nucleic-acid assay
Procedure, shortened: (§1)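 Peptidoglycan synthesis run on filter plates with E. coli OV58 (pTA9) membranes, UDP-MurNAc-pentapeptide or UDP-MurNAc-tetrapeptide plus UDP-N-acetyl-[14C]-D-glucosamine as substrates; radiolabel incorporation into peptidoglycan measured. IC50 from at least six drug concentrations in duplicate, fitted by four-parameter logistic nonlinear regression.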

Staphylococcus aureus [2] = assay: Antibacterial activity evaluated as minimum inhibitory concentration against 3797 Staphylococcus aureus (GISA); format: functional; parameters: unit not given beside the values
Procedure, shortened: (§2)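 Broth microdilution in Mueller Hinton broth per NCCLS procedure; repeat results usually identical, always within 2-fold. GISA strains 3797 (HIP-5836 New Jersey) and 3798 (HIP-5827 Michigan); 533 S. epidermidis and 602 S. haemolyticus are clinical isolates; vancomycin-resistant enterococci have confirmed genotype.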

Enterococcus faecalis [3] = assay: Antibacterial activity evaluated as minimum inhibitory concentration against 560 Enterococcus faecalis (GRE); format: functional; procedure, shortened: as §2
[4] = system: Staphylococcus haemolyticus; assay: Antibacterial activity evaluated as minimum inhibitory concentration against 602 Staphylococcus haemolyticus; parameters: unit not given beside the values
Enterococcus faecalis [5] = assay: Antibacterial activity evaluated as minimum inhibitory concentration against 559 Enterococcus faecalis (GSE); format: functional; parameters: unit not given beside the values; procedure, shortened: as §2
Nucleic Acid [6] = assay: Ratio UDP-MurNAc-tetrapeptide to UDP-MurNAc-Pentapeptide; format: nucleic-acid assay
Enterococcus faecium [7] = assay: Antibacterial activity evaluated as minimum inhibitory concentration against 568 Enterococcus faecium (GSE); format: functional; procedure, shortened: as §2
Nucleic Acid [8] = assay: Inhibition of the peptidoglycan synthesis in the absence of dipeptide bonding using UDP-MurNAc-pentapeptide; format: nucleic-acid assay; procedure, shortened: as §1
[9] = system: Staphylococcus epidermidis; assay: Antibacterial activity evaluated as minimum inhibitory concentration against 533 Staphylococcus epidermidis; format: functional; procedure, shortened: as §2
Enterococcus faecium [10] = assay: Antibacterial activity evaluated as minimum inhibitory concentration against 569 Enterococcus faecium (GRE); format: functional; procedure, shortened: as §2
Staphylococcus aureus [11] = assay: Antibacterial activity evaluated as minimum inhibitory concentration against 3798 Staphylococcus aureus (GISA); format: functional; parameters: unit not given beside the values; procedure, shortened: as §2

Structure (SMILES) | pIC50 (Nucleic Acid [1]) | MIC (Staphylococcus aureus [2]) | MIC (Enterococcus faecalis [3]) | MIC (Enterococcus faecalis [5]) | Ratio (Nucleic Acid [6]) | MIC (Enterococcus faecium [7]) | pIC50 (Nucleic Acid [8]) | MIC [9] | MIC (Enterococcus faecium [10]) | MIC (Staphylococcus aureus [11]) | MIC [4]
CN[C@@H](CC(C)C)C(=O)N[C@H]1C(=O)N[C@@H](CC(N)=O)C(=O)N[C@H]2C(=O)N[C@H]3C(=O)N[C@H](C(=O)N[C@H](C(=O)O)c4cc(O)cc(O)c4-c4cc3ccc4O)[C@H](O[C@H]3C[C@@](C)(N)[C@@H](O)[C@@H](C)O3)c3cccc(c3)Oc3cc2cc(c3O[C@@H]2O[C@@H](CO)[C@H](O)[C@@H](O)[C@@H]2O[C@H]2C[C@@](C)(NCc3ccc(-c4ccc(Cl)cc4)cc3)[C@@H](O)[C@@H](C)O2)Oc2ccc(cc2Cl)[C@H]1O | 5.57 |  |  |  | 23 |  | 6.92 |  |  |  | 
CN[C@H](CC(C)C)C(=O)N[C@H]1C(=O)N[C@@H](CC(N)=O)C(=O)N[C@H]2C(=O)N[C@H]3C(=O)N[C@H](C(=O)N[C@H](C(=O)O)c4cc(O)cc(O)c4-c4cc3ccc4O)[C@H](O[C@H]3C[C@@](C)(N)[C@@H](O)[C@@H](C)O3)c3cccc(c3)Oc3cc2cc(c3O[C@@H]2O[C@@H](CO)[C@H](O)[C@@H](O)[C@@H]2O[C@H]2C[C@@](C)(NCc3ccc(-c4ccc(Cl)cc4)cc3)[C@@H](O)[C@@H](C)O2)Oc2ccc(cc2Cl)[C@H]1O |  | 4 | 8 | 4 |  | 2 |  | 2 | 4 | 4 | 4
CCCCCCCCCCNC(=O)[C@H]1NC(=O)[C@H]2NC(=O)[C@H](NC(=O)[C@@H]3NC(=O)[C@H](CC(N)=O)NC(=O)[C@H](N)[C@H](O)c4ccc(c(Cl)c4)Oc4cc3cc(c4O[C@@H]3O[C@@H](CO)[C@H](O)[C@@H](O)[C@@H]3O[C@H]3C[C@@](C)(N)[C@@H](O)[C@@H](C)O3)Oc3cccc(c3)[C@H]2O[C@H]2C[C@@](C)(N)[C@@H](O)[C@@H](C)O2)c2ccc(O)c(c2)-c2c(O)cc(O)cc21 |  | 4 | 4 | 2 |  | 2 |  | 0.5 | 2 | 8 | 1
CN[C@H](CC(C)C)C(=O)N[C@H]1C(=O)N[C@@H](CC(N)=O)C(=O)N[C@H]2C(=O)N[C@H]3C(=O)N[C@H](C(=O)N[C@H](C(=O)O)c4cc(O)c(CNCc5ccc(-c6ccc(Cl)cc6)cc5)c(O)c4-c4cc3ccc4O)[C@H](O[C@H]3C[C@@](C)(N)[C@@H](O)[C@@H](C)O3)c3cccc(c3)Oc3cc2cc(c3O[C@@H]2O[C@@H](CO)[C@H](O)[C@@H](O)[C@@H]2O[C@H]2C[C@@](C)(N)[C@@H](O)[C@@H](C)O2)Oc2ccc(cc2Cl)[C@H]1O |  | 2 | 16 | 1 |  | 1 |  | 0.5 | 8 | 2 | 0.25
C[C@H]1O[C@@H](O[C@@H]2[C@H](Oc3c4cc5cc3Oc3ccc(cc3Cl)[C@@H](O)[C@@H](N)C(=O)N[C@@H](CC(N)=O)C(=O)N[C@H]5C(=O)N[C@H]3C(=O)N[C@H](C(=O)N[C@H](C(=O)NCc5ccc(-c6ccc(Cl)cc6)cc5)c5cc(O)cc(O)c5-c5cc3ccc5O)[C@H](O[C@H]3C[C@@](C)(N)[C@@H](O)[C@@H](C)O3)c3cccc(c3)O4)O[C@@H](CO)[C@H](O)[C@H]2O)C[C@@](C)(N)[C@H]1O |  | 8 | 4 | 4 |  | 4 |  | 4 | 2 | 8 | 4
CCCCCCCCCCN[C@]1(C)C[C@H](O[C@@H]2[C@H](Oc3c4cc5cc3Oc3ccc(cc3Cl)[C@@H](O)[C@@H](N)C(=O)N[C@@H](CC(N)=O)C(=O)N[C@H]5C(=O)N[C@H]3C(=O)N[C@H](C(=O)N[C@H](C(=O)O)c5cc(O)cc(O)c5-c5cc3ccc5O)[C@H](O[C@H]3C[C@@](C)(N)[C@@H](O)[C@@H](C)O3)c3cccc(c3)O4)O[C@@H](CO)[C@H](O)[C@H]2O)O[C@H](C)[C@@H]1O |  | 8 | 16 | 8 |  | 8 |  | 4 | 16 | 16 | 8

More lines, main results first:

pIC50 (Nucleic Acid [1]) | MIC (Staphylococcus aureus [2]) | MIC (Enterococcus faecalis [3]) | MIC (Enterococcus faecalis [5]) | Ratio (Nucleic Acid [6]) | MIC (Enterococcus faecium [7]) | pIC50 (Nucleic Acid [8]) | MIC [9] | MIC (Enterococcus faecium [10]) | MIC (Staphylococcus aureus [11]) | Structure (SMILES) | MIC [4]
5.19 | 4 | 4 | 1 | 5 | 0.5 | 5.89 | 0.13 | 2 | 4 | CCCCCCCCCCNC(=O)[C@H]1NC(=O)[C@H]2NC(=O)[C@H](NC(=O)[C@@H]3NC(=O)[C@H](CC(N)=O)NC(=O)[C@H](NC(=O)[C@@H](CC(C)C)NC)[C@H](O)c4ccc(c(Cl)c4)Oc4cc3cc(c4O[C@@H]3O[C@@H](CO)[C@H](O)[C@@H](O)[C@@H]3O[C@H]3C[C@@](C)(N)[C@@H](O)[C@@H](C)O3)Oc3cccc(c3)[C@H]2O[C@H]2C[C@@](C)(N)[C@@H](O)[C@@H](C)O2)c2ccc(O)c(c2)-c2c(O)cc(O)cc21 | 0.13
4.88 | 4 | 8 | 0.5 | 7.3 | 0.5 | 5.74 | 0.5 | 4 | 4 | CCCCCCCCCCN[C@]1(C)C[C@H](O[C@@H]2[C@H](Oc3c4cc5cc3Oc3ccc(cc3Cl)[C@@H](O)[C@@H](NC(=O)[C@@H](CC(C)C)NC)C(=O)N[C@@H](CC(N)=O)C(=O)N[C@H]5C(=O)N[C@H]3C(=O)N[C@H](C(=O)N[C@H](C(=O)O)c5cc(O)cc(O)c5-c5cc3ccc5O)[C@H](O[C@H]3C[C@@](C)(N)[C@@H](O)[C@@H](C)O3)c3cccc(c3)O4)O[C@@H](CO)[C@H](O)[C@H]2O)O[C@H](C)[C@@H]1O | 0.5
 | 64 | >128 | 16 |  | 16 |  | 16 | >128 | 64 | C[C@H]1O[C@@H](O[C@@H]2[C@H](Oc3c4cc5cc3Oc3ccc(cc3Cl)[C@@H](O)[C@@H](N)C(=O)N[C@@H](CC(N)=O)C(=O)N[C@H]5C(=O)N[C@H]3C(=O)N[C@H](C(=O)N[C@H](C(=O)O)c5cc(O)cc(O)c5-c5cc3ccc5O)[C@H](O[C@H]3C[C@@](C)(N)[C@@H](O)[C@@H](C)O3)c3cccc(c3)O4)O[C@@H](CO)[C@H](O)[C@H]2O)C[C@@](C)(N)[C@H]1O | 16
 | 8 | >128 | 0.25 |  | 0.25 |  | 0.25 | >128 | 8 | CN[C@H](CC(C)C)C(=O)N[C@H]1C(=O)N[C@@H](CC(N)=O)C(=O)N[C@H]2C(=O)N[C@H]3C(=O)N[C@H](C(=O)N[C@H](C(=O)O)c4cc(O)cc(O)c4-c4cc3ccc4O)[C@H](O[C@H]3C[C@@](C)(N)[C@@H](O)[C@@H](C)O3)c3cccc(c3)Oc3cc2cc(c3O[C@@H]2O[C@@H](CO)[C@H](O)[C@@H](O)[C@@H]2O[C@H]2C[C@@](C)(N)[C@@H](O)[C@@H](C)O2)Oc2ccc(cc2Cl)[C@H]1O | 0.25
 | 4 | 4 | 2 |  | 1 |  | 2 | 4 | 4 | CN[C@H](CC(C)C)C(=O)N[C@H]1C(=O)N[C@@H](CC(N)=O)C(=O)N[C@H]2C(=O)N[C@H]3C(=O)N[C@H](C(=O)N[C@H](C(=O)NCc4ccc(-c5ccc(Cl)cc5)cc4)c4cc(O)cc(O)c4-c4cc3ccc4O)[C@H](O[C@H]3C[C@@](C)(N)[C@@H](O)[C@@H](C)O3)c3cccc(c3)Oc3cc2cc(c3O[C@@H]2O[C@@H](CO)[C@H](O)[C@@H](O)[C@@H]2O[C@H]2C[C@@](C)(N)[C@@H](O)[C@@H](C)O2)Oc2ccc(cc2Cl)[C@H]1O | 1
 | 2 | 8 | 0.5 |  | 0.5 |  | 0.25 | 8 | 2 | CCCCCCCCCCNCc1c(O)cc2c(c1O)-c1cc(ccc1O)[C@H]1NC(=O)[C@@H]3NC(=O)[C@H](CC(N)=O)NC(=O)[C@H](NC(=O)[C@@H](CC(C)C)NC)[C@H](O)c4ccc(c(Cl)c4)Oc4cc3cc(c4O[C@@H]3O[C@@H](CO)[C@H](O)[C@@H](O)[C@@H]3O[C@H]3C[C@@](C)(N)[C@@H](O)[C@@H](C)O3)Oc3cccc(c3)[C@@H](O[C@H]3C[C@@](C)(N)[C@@H](O)[C@@H](C)O3)[C@H](NC1=O)C(=O)N[C@@H]2C(=O)O | 0.25
< 3.19 |  |  |  | > 2300 |  | 6.52 |  |  |  | CN[C@@H](CC(C)C)C(=O)N[C@H]1C(=O)N[C@@H](CC(N)=O)C(=O)N[C@H]2C(=O)N[C@H]3C(=O)N[C@H](C(=O)N[C@H](C(=O)O)c4cc(O)cc(O)c4-c4cc3ccc4O)[C@H](O[C@H]3C[C@@](C)(N)[C@@H](O)[C@@H](C)O3)c3cccc(c3)Oc3cc2cc(c3O[C@@H]2O[C@@H](CO)[C@H](O)[C@@H](O)[C@@H]2O[C@H]2C[C@@](C)(N)[C@@H](O)[C@@H](C)O2)Oc2ccc(cc2Cl)[C@H]1O | 
